Rows were chosen to be rich in hits. Some 2% of all compounds tested hit in one or more screens of this group.
E-selectin induc: E-selectin induction on HUVECs | 260,000 tested, 0.37% active | activation, % at 7.58 µM | P16581 | HUVEC E-selectin immunofluorescence imaging; normalized: neutral wells 0, TNF-alpha wells 100;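 active = mean E-selectin-positive cell signal at least 10% of the positive control, reached in at least 60% of replicates, without over 20% cell loss; inconclusive = no rule given, readout overlaps actives, possibly toxicity-flagged; inactive = the rest, including those meeting only one limit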
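Read-out: % PE-positive cells | Test system: HUVEC | Doses: One compound dose added by pin transfer | Buffer or medium: EGM-2 over gelatin coat | Signal: Immunofluorescence imaging | Benchmarks: TNF-alpha, DMSO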
RAD52 anneal inh: blocks human RAD52 DNA annealing | P43351 | recombinant RAD52 DNA annealing, FRET fluorescence | inhibition, % at 18.7 µM | 360,000 tested, 0.46% active | AID 651710;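 active = every replicate showing at least 50% inhibition; inconclusive = mean inhibition at least 50% but not in every replicate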
rRNA inh HTS: inhibits bacterial ribosomal RNA function over humanized ribosomes; AID 720706; E. coli WT GFP vs humanized-ribosome RFP mutants, fluorescence, 24 h; hits give low values; DMSO median 0, no signal -100; 350,000 tested, 1.6% active; GFP signal change (wild-type ribosome), % (no concentration beside the values);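 active = significant combined selectivity score with lowered wild-type GFP, culture density cut under 30%, mutant RFP and density less affected; inactive = any of these conditions unmet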
RAD54 branch: blocks human RAD54 Holliday junction branch migration | 360,000 tested, 0.14% active | inhibition, % at 10.4 µM | Q92698 | FAM/BHQ fluorescence;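 active = mean normalized replicate activity at least 40 and at least half of replicates scoring 40 or more; inconclusive = only one of the two criteria met; inactive = mean below 40 and under half of replicates reaching 40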;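 also: 0% = median of neutral control wells and 100% = median of positive control wells; inhibitors cause a drop in the FAM fluorescence signal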
Target sequence (Q92698 whole entry, looked up): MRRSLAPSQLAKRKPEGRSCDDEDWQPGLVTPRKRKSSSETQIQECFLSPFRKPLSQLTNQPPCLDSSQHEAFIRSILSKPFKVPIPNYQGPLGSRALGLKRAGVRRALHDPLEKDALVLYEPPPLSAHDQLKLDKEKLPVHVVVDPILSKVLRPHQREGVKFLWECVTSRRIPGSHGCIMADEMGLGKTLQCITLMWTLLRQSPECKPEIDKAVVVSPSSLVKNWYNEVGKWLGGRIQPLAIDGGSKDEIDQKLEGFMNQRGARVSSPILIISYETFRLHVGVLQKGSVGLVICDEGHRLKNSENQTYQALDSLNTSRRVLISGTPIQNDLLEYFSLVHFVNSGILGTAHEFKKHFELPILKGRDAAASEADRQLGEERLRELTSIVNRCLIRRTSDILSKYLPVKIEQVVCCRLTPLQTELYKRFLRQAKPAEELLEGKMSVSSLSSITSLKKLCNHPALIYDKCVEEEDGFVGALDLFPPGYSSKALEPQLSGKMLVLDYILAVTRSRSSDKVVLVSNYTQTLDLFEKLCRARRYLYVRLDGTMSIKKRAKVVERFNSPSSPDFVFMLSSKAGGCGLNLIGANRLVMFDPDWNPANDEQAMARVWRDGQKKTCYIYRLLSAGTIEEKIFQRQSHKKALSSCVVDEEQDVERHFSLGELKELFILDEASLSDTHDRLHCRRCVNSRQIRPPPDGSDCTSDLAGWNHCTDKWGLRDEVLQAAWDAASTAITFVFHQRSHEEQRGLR
PglD DTNB: blocks C. jejuni PglD acetyltransferase activity | inhibition, % at 12.5 µM | purified PglD enzyme, DTNB colorimetric CoA detection | 360,000 tested, 0.098% active; in the data active = inhibition above about 16%, passing the limit was not always enough; inconclusive = no clear call, values can overlap the other calls
Xi reactivation: X-chromosome reactivation activator; XiGFP mouse fibroblasts, % GFP-positive cells imaging, 3 d; cells co-treated with 5-aza-dC sensitizer; scaled so ellipticine positive control = 100%; activation, % at 7.58 µM; 360,000 tested, 0.055% active; AID 743238;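 active = mean normalized replicate activation at least 10% and every replicate at or above 10%; inconclusive = only one of the two criteria met; inactive = mean below 10% and not all replicates reach 10%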;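 also: 0% = median of on-plate neutral control wells and 100% = ellipticine 6 µM median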
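System: SV40-immortalized XiGFP fibroblast cells, line 68-5-11 / Incubation: 3-day compound exposure, then 15 min fixation at room temperature / Compound: single concentration per compound, delivered by pin transfer / Buffer or medium: DMEM plus 5-aza-dC sensitizer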
Numbers without * were called inactive; ? = inconclusive; . = no result shown.

SMILES	E-selectin induc	RAD52 anneal inh	rRNA inh HTS	RAD54 branch	PglD DTNB	Xi reactivation
C[C@@H]1CN([C@@H](C)CO)C(=O)c2cc(NC(=O)CCC(F)(F)F)ccc2O[C@@H](C)CCCCO[C@@H]1CN(C)C(=O)Cc1ccccc1	.	.	-1.5	-2.9	-1.3	1.3
CC(/C=C1\SC(=S)N(NS(=O)(=O)c2ccccc2)C1=O)=C\c1ccccc1	1.6	-29.6	-43.1*	0.8	-3.0	0.0
COc1ccc(S(=O)(=O)N(C)C[C@@H]2Oc3ccc(NS(=O)(=O)c4ccc(Cl)cc4)cc3C(=O)N([C@H](C)CO)C[C@@H]2C)cc1	0.2	10.8	0.2	-28.2	0.1	-1.2
O=C(C[C@@H]1C[C@H]2c3cc(NC(=O)Nc4ccc(C(F)(F)F)cc4)ccc3O[C@H]2[C@H](CO)O1)NC1CCCCC1	0.6	-15.6	-16.7	-2.9	1.7	0.3
C[C@@H]1CN([C@@H](C)CO)C(=O)c2cccc(NC(=O)C3CCCCC3)c2O[C@H]1CN(C)Cc1ccc2c(c1)OCO2	0.0	19.4	-3.0	-6.1	-0.5	-0.8
CC(C)n1c2ccccc2c2cc([N+](=O)[O-])ccc21	-0.2	-20.5	5.4	.	.	-0.1
O=C(CSc1nc2ccc(Cl)cc2[nH]1)NCCc1ccccc1	-0.3	-20.2	-9.2	.	.	0.0
COc1cc(CNCc2ccccn2)ccc1OCc1ccc(Cl)cc1	.	6.6	2.8	-2.9	4.3	0.2
C=CCNC(=O)CSc1nc2cc(C(=O)OCC)ccc2n1CC	.	-5.5	-42.8*	3.0	1.5	.
COc1cc(CNCc2ccccn2)ccc1OCc1cccc(Cl)c1	.	0.0	-41.2*	2.1	0.9	.
COc1ccc(C(=O)c2sc3nc(C)cc(-c4cccs4)c3c2N)cc1OC	.	-269.1	-10.5	-16.7	-1.3	25.3*
COc1ccc(-c2c[n+](CC(=O)N3c4ccccc4Sc4ccccc43)c3n2CCC3)cc1	-0.1	7.3	-45.1*	.	.	0.0
COc1ccc(S(=O)(=O)N(C)C[C@@H]2OCCCC[C@@H](C)Oc3ccc(NS(=O)(=O)c4cn(C)cn4)cc3C(=O)N([C@@H](C)CO)C[C@@H]2C)cc1	.	-0.5	-0.5	-2.7	-1.7	0.0
CC(C)CC#Cc1cnc2c(c1)C(=O)N([C@@H](C)CO)C[C@@H](C)[C@@H](CN(C)C(=O)C1CCOCC1)O2	-0.2	-2.8	0.7	.	.	0.2
COc1ccc(N2CCN(C(=O)c3[nH]c(C(F)(F)F)nc3-c3ccccc3)CC2)cc1	2.4	-35.5	-26.1*	-8.0	-1.1	0.0
COc1cc(CNCc2ccccn2)ccc1OCc1c(Cl)cccc1Cl	.	0.7	-46.0*	-9.2	1.0	.
O=C(O)c1ccc(N/N=C/C2=C(N3CCOCC3)C(=C\c3ccccc3)/CC2)cc1	.	-294.1	-36.0*	.	2.2	0.0
Cc1nc(-c2cccc(NC(=O)c3cccc(S(=O)(=O)N4CCCC4)c3)c2)cs1	.	-49.6	-29.4*	-20.3	-1.9	0.0
CC(/C=C1\SC(=S)N(NC(=O)c2ccncc2)C1=O)=C\c1ccccc1	0.0	-77.4	-32.0*	9.2	0.1	0.0
Cc1ccc(S(=O)(=O)N(C)C[C@@H]2Oc3ccc(NC(=O)CCN4CCOCC4)cc3C(=O)N([C@H](C)CO)C[C@@H]2C)cc1	-0.2	5.4	0.5	-1.9	-2.4	0.3
C[C@@H]1CN([C@@H](C)CO)C(=O)c2cc(NC(=O)C3CCCCC3)ccc2O[C@@H]1CN(C)C(=O)Nc1ccc2c(c1)OCO2	-1.2	-12.4	-1.6	-0.5	0.9	0.1
COc1ccc(NC(=O)N(C)C[C@@H]2Oc3c(NC(=O)C4CCCCC4)cccc3C(=O)N([C@H](C)CO)C[C@@H]2C)cc1	0.2	-3.6	-1.1	-4.0	-0.8	-0.2
O=C(Cc1ccc(Cl)cc1)NCCc1ccc(F)cc1	0.0	-13.3	-24.4*	-8.9	5.5	0.2
COc1ccc(S(=O)(=O)N(C)C[C@H]2OCCCC[C@@H](C)Oc3ccc(NC(=O)c4ccccc4)cc3C(=O)N([C@H](C)CO)C[C@@H]2C)cc1	0.3	-33.2	0.7	-3.1	-3.0	-0.6
CCOc1cc(-c2nc3ccccc3s2)ccc1O	0.4	-15.8	-35.0*	8.4	1.0	0.2
SMILES	E-selectin induc	RAD52 anneal inh	rRNA inh HTS	RAD54 branch	PglD DTNB	Xi reactivation
O=C(CCC(=O)Nc1ccc(Br)cc1)N/N=C/c1ccccc1O	0.2	-13.8	-15.3*	-8.7	-4.3	0.0
CCSc1nc2ccccc2c(=O)n1Cc1ccc(F)cc1	0.2	-0.7	-19.1*	.	.	-0.1
O=C(Nc1ccc(F)cc1)N1C[C@H]2[C@@H](c3ccccc31)[C@@H](CO)N2C(=O)c1ccncc1	0.1	-16.4	1.6	-2.6	1.0	0.1
COc1cc(SC)ccc1C(=O)N1CCN(c2ccccc2F)CC1	6.4	3.6	-23.8*	.	.	0.0
CCCNC(=O)Nc1ccc2c(c1)C(=O)N(C)[C@H]1CC[C@H](CC(=O)Nc3cccc(C)c3)O[C@@H]1CO2	0.1	7.4	-3.2	-0.8	0.8	-0.1
O=C(C[C@@H]1CC[C@H]2[C@@H](COC[C@@H](O)CN2CCc2ccccc2)O1)N1CCC(Cc2ccccc2)CC1	0.1	0.5	-49.0	5.8	-3.6	-0.2
COc1ccc(-c2c(C(=O)c3ccccc3)[nH]c(N)c2C(N)=O)cc1OC	-0.2	-0.4	7.4	.	.	0.0
COc1ccc2c3c([nH]c2c1)[C@@H](CO)N(C(=O)Nc1ccc(F)cc1)CC31CN(S(=O)(=O)c2cn(C)cn2)C1	0.2	-4.2	-2.9	.	.	0.2
COc1ccc(CCCC(=O)N/N=C\c2cccs2)cc1	0.2	4.8	-22.9*	.	.	0.1
O=C(Nc1ccccc1C(=O)O)/C(=C/c1ccc(Cl)cc1Cl)NC(=O)c1ccco1	-0.3	-1.1	-32.0*	-1.7	-1.2	0.0
CN(C(=O)CSc1nc(N)cc(=O)[nH]1)C1CCCCC1	0.0	-2.8	4.8	-6.2	-0.4	0.0
COc1ccccc1-c1ccc(SCC(=O)NCCc2ccccc2)nn1	-0.3	-10.7	-31.9*	-0.8	3.8	0.0
CN(C)CC(=O)Nc1ccc2c(c1)[C@H]1C[C@H](CC(=O)NCc3ccc(-c4ccccc4)cc3)O[C@H](CO)[C@H]1O2	0.1	61.5*	-8.8	-1.3	-0.6	0.3
COc1ccc(NC(=O)N2CCCCN3[C@@H](CO)[C@@H](c4ccc(-c5ccccc5F)cc4)[C@@H]3C2)cc1	0.2	64.6*	-54.8	19.7	2.2	0.0
C[C@@H]1CN([C@H](C)CO)C(=O)c2cc(C3=CCCC3)cnc2O[C@@H]1CN(C)C(=O)Nc1ccccc1	59.3*	20.4	-0.6	-3.0	2.2	-0.6
CC(C)NC(=O)Nc1cccc2c1O[C@H](CN(C)C)[C@H](C)CN(C)C2=O	.	.	1.2	.	.	0.4
C[C@@H]1CN([C@H](C)CO)C(=O)Cc2cc(NS(=O)(=O)c3ccc(Cl)cc3)ccc2O[C@@H]1CN(C)Cc1ccc(C(=O)Nc2ccccc2N)cc1	0.7	-4.4	-6.4	.	.	-0.2
C[C@H]1CN([C@@H](C)CO)C(=O)c2cccc(NC(=O)c3ccncc3)c2O[C@@H]1CN(C)C(=O)NC1CCCCC1	.	9.1	6.7	-5.1	2.1	-0.6
C/C=C/c1ccc2c(c1)O[C@H](CN(C)C(=O)Cc1ccncc1)[C@H](C)CN([C@H](C)CO)S2(=O)=O	-0.2	-8.5	4.4	-16.3	-2.3	-2.0

Screens from PubChem.
